How the values were obtained:
[1] = Cytotoxicity against human whole blood IL-1-beta-stimulated lymphocytes assessed as survival cell count in millions at 3 uM by trypan blue staining based hemocytometer
HeLa [2] = assay: Cell cycle arrest in TNF-alpha-stimulated human HeLa cells transfected with NFkappaB-Luc assessed as accumulation at diploid G2 phase at 5 uM after 8 hrs by propidium iodide-based flow cytometry; assay type: functional
Method in brief: (§1)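 HeLa NF-κB-luc cells (stable, hygromycin-selected) were treated with vehicle (1% DMSO) or compound at 40–0.2 µM final for 8 h at 37 °C, 5% CO2. Adherent cells were trypsinized, resuspended in PBS/50% FBS, fixed overnight in 70% ice-cold ethanol and washed with cold PBS/10% FBS, then analysed for cell cycle by flow cytometry.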

HeLa [3] = assay: Cell cycle arrest in TNF-alpha-stimulated human HeLa cells transfected with NFkappaB-Luc assessed as accumulation at S phase at 5 uM after 8 hrs by propidium iodide-based flow cytometry; assay type: functional; method in brief: as §1
[4] = Cytotoxicity against human whole blood IL-1-beta-stimulated lymphocytes assessed as survival cell count in millions at 20 uM by trypan blue staining based hemocytometer
HeLa [5] = assay: Cell cycle arrest in TNF-alpha-stimulated human HeLa cells transfected with NFkappaB-Luc assessed as accumulation at G2/G1 phase at 20 uM after 8 hrs by propidium iodide-based flow cytometry; assay type: functional; method in brief: as §1
HeLa [6] = assay: Cell cycle arrest in TNF-alpha-stimulated human HeLa cells transfected with NFkappaB-Luc assessed as accumulation at diploid stage at 10 uM after 8 hrs by propidium iodide-based flow cytometry; assay type: functional; method in brief: as §1
HeLa [7] = assay: Cell cycle arrest in human HeLa cells transfected with NFkappaB-Luc assessed as accumulation at diploid G1 phase at 20 uM after 8 hrs by propidium iodide-based flow cytometry; assay type: functional; method in brief: as §1
HeLa [8] = assay: Cell cycle arrest in TNF-alpha-stimulated human HeLa cells transfected with NFkappaB-Luc assessed as accumulation at diploid stage at 20 uM after 8 hrs by propidium iodide-based flow cytometry; assay type: functional; method in brief: as §1
HeLa [9] = assay: Cell cycle arrest in TNF-alpha-stimulated human HeLa cells transfected with NFkappaB-Luc assessed as accumulation at G2/G1 phase after 8 hrs by propidium iodide-based flow cytometry
HeLa [10] = assay: Cell cycle arrest in human HeLa cells transfected with NFkappaB-Luc assessed as accumulation at diploid G2 phase at 20 uM after 8 hrs by propidium iodide-based flow cytometry; assay type: functional; method in brief: as §1
HeLa [11] = assay: Cell cycle arrest in human HeLa cells transfected with NFkappaB-Luc assessed as accumulation at G2/G1 phase at 20 uM after 8 hrs by propidium iodide-based flow cytometry; assay type: functional; method in brief: as §1
HeLa [12] = assay: Cell cycle arrest in TNF-alpha-stimulated human HeLa cells transfected with NFkappaB-Luc assessed as accumulation at S phase at 20 uM after 8 hrs by propidium iodide-based flow cytometry; assay type: functional; method in brief: as §1
HeLa [13] = assay: Effect on cell cycle arrest in TNF-alpha-stimulated human HeLa cells assessed as cell debris level at 10 uM after 8 hrs by propidium iodide-based flow cytometry; assay type: functional
[14] = Cytotoxicity against human whole blood lymphocytes assessed as survival cell count in millions at 1 uM by trypan blue staining based hemocytometer
[15] = Cytotoxicity against human whole blood IL-1-beta-stimulated lymphocytes assessed as survival cell count in millions at 1 uM by trypan blue staining based hemocytometer
Blood [16] = assay: Antiinflammatory activity in human whole blood assessed as inhibition of IL-1-beta-induced IL6 production after 18 hrs by ELISA; assay type: functional, tissue-based
Method in brief: (§2)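 Human blood from donors with white count in the normal range, diluted 1:10 in RPMI-1640 with 10% FBS, penicillin and streptomycin. Aliquots were preincubated with vehicle (0.1% DMSO final) or compound at 10, 3, 1, 0.3 or 0.1 µM final for 2 h at 37 °C, 5% CO2. IL-1β (200 U/mL) was then added for 18 h, and plasma was collected and frozen. Cytokine was measured by ELISA.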

HeLa [17] = assay: Cell cycle arrest in TNF-alpha-stimulated human HeLa cells transfected with NFkappaB-Luc assessed as accumulation at diploid G2 phase at 0.1 uM after 8 hrs by propidium iodide-based flow cytometry; assay type: functional
HeLa [18] = assay: Cell cycle arrest in TNF-alpha-stimulated human HeLa cells transfected with NFkappaB-Luc assessed as accumulation at diploid G1 phase at 20 uM after 8 hrs by propidium iodide-based flow cytometry; assay type: functional; method in brief: as §1
HeLa [19] = assay: Effect on cell cycle arrest in human HeLa cells assessed as cell debris level at 20 uM after 8 hrs by propidium iodide-based flow cytometry; assay type: functional
Method in brief: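 Cells were exposed to vehicle (1% DMSO) or compound for 8 h at 37 °C, 5% CO₂. They were then trypsinized, resuspended in PBS with 50% FBS, fixed overnight in ice-cold 70% ethanol, and washed twice with ice-cold PBS containing 10% FBS before flow cytometric cell-cycle analysis.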

Blood [20] = assay: Antiinflammatory activity in human whole blood assessed as inhibition of IL-1-beta-induced TNFalpha production preincubated 2 hrs before addition of IL1-beta measured after 18 hrs by ELISA; assay type: functional, tissue-based; details: Homo sapiens, Blood; method in brief: as §2
[21] = Cytotoxicity against human whole blood lymphocytes assessed as survival cell count in millions at 3 uM by trypan blue staining based hemocytometer
HeLa [22] = assay: Cell cycle arrest in TNF-alpha-stimulated human HeLa cells transfected with NFkappaB-Luc assessed as accumulation at diploid G1 phase at 0.1 uM after 8 hrs by propidium iodide-based flow cytometry; assay type: functional
[23] = Cytotoxicity against human whole blood lymphocytes assessed as survival cell count in millions at 10 uM by trypan blue staining based hemocytometer
Blood [24] = assay: Antiinflammatory activity in human whole blood assessed as inhibition of IL-1-beta-induced IL6 production preincubated 2 hrs before addition of IL1-beta measured after 18 hrs by ELISA; assay type: functional, tissue-based; method in brief: as §2
HeLa [25] = assay: Cell cycle arrest in TNF-alpha-stimulated human HeLa cells transfected with NFkappaB-Luc assessed as accumulation at G2/G1 phase at 10 uM after 8 hrs by propidium iodide-based flow cytometry; assay type: functional; method in brief: as §1
HeLa [26] = assay: Effect on cell cycle arrest in TNF-alpha-stimulated human HeLa cells assessed as cell debris level at 0.05 uM after 8 hrs by propidium iodide-based flow cytometry; assay type: functional
HeLa [27] = assay: Cell cycle arrest in human HeLa cells transfected with NFkappaB-Luc assessed as accumulation at S phase at 20 uM after 8 hrs by propidium iodide-based flow cytometry; assay type: functional; method in brief: as §1
HeLa [28] = assay: Cell cycle arrest in TNF-alpha-stimulated human HeLa cells transfected with NFkappaB-Luc assessed as accumulation at diploid G1 phase at 1 uM after 8 hrs by propidium iodide-based flow cytometry; assay type: functional
HeLa [29] = assay: Effect on cell cycle arrest in TNF-alpha-stimulated human HeLa cells assessed as cell aggregate level at 10 uM after 8 hrs by propidium iodide-based flow cytometry; assay type: functional
HeLa [30] = assay: Cell cycle arrest in TNF-alpha-stimulated human HeLa cells transfected with NFkappaB-Luc assessed as accumulation at diploid G2 phase at 20 uM after 8 hrs by propidium iodide-based flow cytometry; assay type: functional; method in brief: as §1
HeLa [31] = assay: Cell cycle arrest in TNF-alpha-stimulated human HeLa cells transfected with NFkappaB-Luc assessed as accumulation at diploid stage at 0.05 uM after 8 hrs by propidium iodide-based flow cytometry; assay type: functional

Q: With `CCOC(=O)[C@]1(c2ccccc2)N=C(c2ccccc2)N(Cc2ccccc2)[C@@H]1c1ccccc1` (racemic) as the compound, how does the Activity [1] read?
A: 1.28 mL⁻¹

Q: And the Activity (HeLa [2])?
A: 13.84%

Q: And the Activity (HeLa [3])?
A: 19.8%

Q: And the Activity [4]?
A: 1.46 mL⁻¹

Q: What about the Ratio (HeLa [5]) of the same compound?
A: 1.9

Q: What about the Activity (HeLa [6]) of the same compound?
A: 100%

Q: And the Activity (HeLa [7])?
A: 65.19%

Q: And the Activity (HeLa [8])?
A: 100%

Q: And the Ratio (HeLa [9])?
A: 1.91

Q: And the Activity (HeLa [10])?
A: 13.33%

Q: What about the Ratio (HeLa [11]) of the same compound?
A: 1.9

Q: What about the Activity (HeLa [12]) of the same compound?
A: 19.29%

Q: And the Activity (HeLa [13])?
A: 15.28%

Q: What about the Activity [14] of the same compound?
A: 1.2 mL⁻¹

Q: And the Activity [15]?
A: 1.42 mL⁻¹

Q: And the EC50 (Blood [16])?
A: 1830 nM

Q: And the Activity (HeLa [17])?
A: 14.03%

Q: What about the Activity (HeLa [18]) of the same compound?
A: 65.96%

Q: What about the Activity (HeLa [19]) of the same compound?
A: 9.42%

Q: And the IC50 (Blood [20])?
A: 1180 nM

Q: What about the Activity [21] of the same compound?
A: 1.7 mL⁻¹

Q: What about the Activity (HeLa [22]) of the same compound?
A: 64.5%

Q: And the Activity [23]?
A: 1.6 mL⁻¹

Q: And the logIC50 (Blood [24])?
A: 0.07

Q: What about the Ratio (HeLa [25]) of the same compound?
A: 1.91

Q: What about the Activity (HeLa [26]) of the same compound?
A: 2.47%

Q: And the Activity (HeLa [27])?
A: 21.48%

Q: And the Activity (HeLa [28])?
A: 63.22%

Q: What about the Activity (HeLa [29]) of the same compound?
A: 0%

Q: And the Activity (HeLa [30])?
A: 14.75%

Q: What about the Activity (HeLa [31]) of the same compound?
A: 100%
